This is a sample that favours compounds with a hit; in the whole collection about 1.5% have one here.
LANA-H2B inh – blocks KSHV LANA binding to histone H2A/H2B | Q9QR71 | cell-free LANA-H2A/H2B peptide, fluorescence polarization | inhibition, % (concentration not given with the values) | 320,000 tested, 0.6% active | AID 2629; in the data active means inhibition mostly above about 10%, no sharp cut-off; inactive means mostly below about 6.7%
ZTA DNA inh – blocks Epstein-Barr virus ZTA, an EBNA-1 counter-screen | P03206 | ZTA-DNA binding, fluorescence polarization | inhibition, % at 11 µM | 320,000 tested, 0.15% active | AID 2234; in the data active means inhibition above about 33%
HNF4A DNA FP – change in binding of human HNF4 alpha to DNA; P41235; HNF4a-FITC DNA binding, fluorescence polarization, 1 h; activity change, % at 10 µM; 360,000 tested, 0.3% active; in the data active means activity change above about 30%, passing the limit was not always enough
CSN deneddyl inh – CSN deneddylation inhibition. Purified CSN, SCF-Nedd8-OG deneddylation, fluorescence polarization. inhibition, % at 12.5 µM. 360,000 tested, 0.38% active;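 active means pattern-corrected inhibition above about 35%, with an unprinted fluorescence ratio check between 0.5 and 1.5, limit read from the data, passing the limit was not always enough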
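Assay system: HEK293T-derived human Csn5 enzyme; quantity: 0.24 nM enzyme; medium: Tris/NaCl/DTT buffer, pH 7.5; also added: substrate SCFSkp2-Nedd8OG, 10 nM; doses: 12.5 µM compound; schedule: 90 min reaction at room temperature; signal: FP; read-out: % inhibition of substrate cleavage by Csn5; benchmarks: substrate-only high control, full reaction low control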
EBNA-1 inhibitor – blocks EBNA-1 binding to DNA | EBNA-1 DNA binding, fluorescence polarization | inhibition, % at 14.8 µM | 300,000 tested, 0.34% active | AID 1950; in the data active means inhibition above about 28%
A1 inh – inhibitors of the anti-apoptotic protein A1, read as caspase activation | MEF A1-2A-BIM cells, Caspase-Glo 3/7 luminescence, 3 h; percent of clofoctol response, vehicle zero | caspase activation, % (concentration not given with the values) | 330,000 tested, 0.066% active;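 active means over half of replicate activation scores above 10%, or exactly half above 10 with the replicate mean above 10; inconclusive means replicate mean below 10 yet half the replicates above 10; inactive means over half of replicates below 10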
CSN deneddyl val – Csn5 (human) deneddylation inhibition, single-concentration validation; shares compounds with CSN deneddyl inh; AID 720654; inhibition, % at 16.6 µM; Csn5 deneddylation of SCF-Nedd8OG, fluorescence polarization, 90 min; 540 tested, 62% active; in the data active means inhibition above about 50%
MMP2 cntr CSN – blocks human MMP-2 in a CSN deneddylation counter-screen; inhibition, % at 16.6 µM; recombinant MMP-2, FRET substrate fluorescence, 60 min; shares compounds with CSN deneddyl inh; 540 tested, 33% active; AID 720655;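 active means corrected plate-normalized z-score of 5 or more, or -5 or less, or inhibition of 15% or more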
Thrombin counter – blocks bovine thrombin in a CSN deneddylation counter-screen; AID 720656; shares compounds with CSN deneddyl inh; bovine thrombin cleavage of Ub4-pepOG, fluorescence polarization; 540 tested, 49% active; inhibition, % at 16.6 µM;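 active means inhibition at or above a set limit, with a fluorescence interference ratio between 0.5 and a set maximum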
A number is an active result; 0 = inactive; ? = inconclusive; - = no result given; + = active, no number.

SMILES | LANA-H2B inh | ZTA DNA inh | HNF4A DNA FP | CSN deneddyl inh | EBNA-1 inhibitor | A1 inh | CSN deneddyl val | MMP2 cntr CSN | Thrombin counter
COc1cccc(C(NC(C)=O)c2nc(-c3csc4ccccc34)cs2)c1 (stereo not drawn) | - | - | 0 | 0 | - | - | - | - | -
O=C(/C=C/c1ccco1)Nc1scc(-c2ccccc2)c1C(=O)O | 0 | 0 | 0 | 38 | 0 | 0 | 0 | 0 | 0
CC1CCC(NC(=O)Cn2cnc3sccc3c2=O)CC1 (stereo not drawn) | 0 | 0 | 0 | 0 | - | 0 | - | - | -
O=C(NCCCCNC(=O)c1ccc(Cl)s1)c1ccc(Cl)s1 | 0 | 0 | 0 | 0 | 0 | 0 | - | - | -
COC1=CC(=Cc2c(N)n3nc(CC(=O)N4CCCCC4)sc3nc2=O)C=C(OC)C1=O | 0 | 0 | 38 | 78 | 0 | 0 | 0 | 0 | 74
Fc1ccccc1CN1CCCCCCC1 | 0 | 0 | 0 | 0 | 0 | 0 | - | - | -
O=C1/C(=C\c2ccc(O)c(O)c2)N=C2CCCCCN12 | 0 | 0 | 0 | 38 | 0 | 0 | 69 | 0 | 45
Nc1c(/C=C2/C=CC(=O)C(O)=C2)c(=O)nc2sc(CC(=O)N3CCCC3)nn12 | 0 | 0 | 0 | 39 | 0 | 0 | 0 | 36 | 37
CSCCNCc1c(C(=O)N2CCOCC2)nc2c(C)cccn12 | 0 | 0 | 0 | 0 | 0 | 0 | - | - | -
CCN(CC)S(=O)(=O)c1ccc(Cl)c(NC(=O)COc2ccc(OC)cc2)c1 | 0 | 0 | 0 | 0 | 0 | 0 | - | - | -
CC(C)N1CCc2c(sc(NC(=O)c3ccc(C(=O)c4ccccc4)cc3)c2C(N)=O)C1 | 0 | 0 | 0 | 0 | 0 | 0 | - | - | -
CN(C)c1ccc(N=Cc2nc(-c3ccccc3)oc2O)cc1 | 0 | 0 | 0 | 0 | 0 | 0 | - | - | -
CCOc1ccc(N(C)c2ccc(/C=C3/SC(=S)NC3=O)cc2)cc1 | 0 | 0 | 0 | 87 | 0 | 0 | 0 | 24 | 66
CC(C)(C)C(=O)c1c(N)[nH]c(C(=O)c2ccccc2)c1-c1ccccc1Br | - | - | 0 | 0 | - | - | - | - | -
CCCN(CCC)CC(O)Cn1cc(/C=C/C(=O)c2cccs2)c2ccccc21 (stereo not drawn) | - | 0 | 0 | 42 | 0 | 0 | 71 | 0 | 35
COc1cc(/C=N/NC(=O)CSc2ccccn2)ccc1O | 0 | 0 | 0 | 0 | 0 | 0 | - | - | -
O=S(=O)(Nc1c(S(=O)(=O)c2ccccc2)c2nc3ccccc3nc2n1C1CCCCC1)c1ccccc1 | 0 | 0 | 0 | 58 | 0 | 0 | 0 | 0 | 0
Oc1ccc(C2=Nn3c(nnc3-c3ccco3)SC2)cc1O | 0 | 0 | 0 | 38 | 0 | 0 | - | 31 | 0
Cc1c(C#N)c(O)[nH]c(=O)c1N=Nc1ccc(Br)cc1C(=O)O | 0 | 0 | 86 | 56 | 0 | 0 | 0 | 0 | 53
COc1ccc(/C=C2/SC(=O)N(CC(O)Cn3c4ccccc4c4ccccc43)C2=O)cc1 (stereo not drawn) | 0 | 0 | 0 | 0 | 0 | 0 | - | - | -
CCc1ccc(Nc2n[n+](-c3ccccc3)c(-c3ccc(N(CC)CC)cc3)s2)cc1 | 0 | 0 | 0 | 91 | 0 | 0 | 0 | -79 | 0
Cn1ccc2cc3c(cc21)CCN3C(=O)Nc1cccnc1 | 0 | 0 | 0 | 102 | 0 | 0 | 61 | -41 | 0
CCN(CC)CCOC(=O)c1ccc(N/C=C(/C#N)c2nc(-c3ccc4c(c3)OCO4)cs2)cc1 | 0 | 0 | 292 | 137 | 0 | 0 | 0 | 0 | 0
CCCN(C(=O)c1cc(-c2ccco2)nc2ccccc12)c1c(N)n(Cc2ccccc2)c(=O)[nH]c1=O | 0 | 0 | 0 | 0 | 0 | 0 | - | - | -
COC(=O)CSc1nccc(C)n1 | 0 | 0 | 0 | 0 | 0 | 0 | - | - | -
SMILES | LANA-H2B inh | ZTA DNA inh | HNF4A DNA FP | CSN deneddyl inh | EBNA-1 inhibitor | A1 inh | CSN deneddyl val | MMP2 cntr CSN | Thrombin counter
O=C(O)c1cccc(N2C(=O)/C(=C/c3ccc(SCc4ccc(Cl)cc4)o3)SC2=S)c1 | - | - | 0 | 46 | - | - | - | 0 | 49
CN(C)c1ccc(C=c2c3cc(O)ccc3n3c2cc(-c2ccccc2)[n+]3C)cc1 | - | - | 0 | 138 | - | - | 0 | 100 | 68
COc1ccc(-c2cc(NC=O)c3ncc(-c4ccc(C(C)=O)cc4)n3c2)cn1 | - | - | 0 | 42 | - | - | 100 | 0 | 0
CCOC(=O)CN(C(=O)CNC(=O)c1ccco1)C(C(=O)NC1CCCCC1)c1cccnc1 (stereo not drawn) | 0 | 0 | 0 | 0 | 0 | 0 | - | - | -
C#CCOCCOCCOCCNc1nc(N2CCN(C(=O)[C@H](CCC(=O)O)n3cc(C(N)[C@H](C)CC)nn3)CC2)nc(N2CCN(C(=O)[C@H](CCC(=O)O)n3cc(C(N)[C@H](C)CC)nn3)CC2)n1 (stereo partly drawn) | 0 | 0 | 0 | 0 | 0 | 0 | - | - | -
CCCCn1c(NC(=O)c2ccccc2)c(C#N)c2nc3ccccc3nc21 | - | - | 85 | 69 | - | - | 0 | 0 | 0
Cc1cc(OCC(=O)OCC(=O)NCC2CCCO2)ccc1Cl (stereo not drawn) | - | 0 | 0 | 0 | - | - | - | - | -
CC(C)N1CCc2c(sc(NC(=O)c3ccc4ccccc4c3)c2C(N)=O)C1 | 0 | 0 | 63 | 57 | 0 | 0 | + | 0 | 48
CCN(CC)c1ccc(-c2sc(Nc3ccccc3)n[n+]2-c2ccc(F)cc2)cc1 | 0 | 0 | 0 | 65 | 0 | 0 | 146 | 0 | 0
CCN1CCc2c(sc(NC(=O)c3cc4ccccc4cc3OC)c2C(N)=O)C1 | 0 | 0 | 37 | 38 | 0 | 0 | 56 | 0 | 0
Cc1cc(/C=c2\sc3nc4ccccc4n3c2=O)c(C)n1-c1ccc(C(=O)O)cc1 | - | - | 0 | 35 | - | - | 0 | 0 | 27
COc1ccccc1-n1cnc2c(c1=O)c1nc3ccccc3nc1n2-c1ccc(C)c(C)c1 | - | - | 0 | 88 | - | - | 124 | 0 | 0
CC(Oc1ccccc1)C(=O)NC1CCCCCCC1 (stereo not drawn) | 0 | 0 | 0 | 0 | 0 | 0 | - | - | -
Cc1cc2c(=Cc3ccc(N(C)C)cc3)c3ccccc3n2[n+]1C | - | - | 0 | 86 | - | - | 0 | 0 | 60
CCOC(=O)/C(=C\c1ccc(N2CCC(c3ccccc3)=N2)cc1)C(C)=O | - | - | 0 | 38 | - | - | 20 | -58 | 28
CCN(CC)CCOC(=O)c1ccc(N/C=C(/C#N)c2nc(-c3cc4ccccc4oc3=O)cs2)cc1 | 0 | - | 0 | 119 | - | 0 | 0 | -267 | 21
O=C1c2c(O)ccc(O)c2C(=O)c2c(NCCNCCO)ccc(NCCNCCO)c21 | 77 | + | 0 | 44 | 110 | 0 | 0 | 31 | 0
O=S(=O)(Nc1cc2nc3ccccc3nc2n1Cc1ccccc1)c1ccc(Cl)cc1 | + | 0 | 0 | 70 | 0 | 0 | 77 | 0 | 0
CC(C)OC(=O)CN1C(=O)S/C(=C/c2ccc(N3CCCCC3)o2)C1=O | 0 | 0 | 0 | 51 | 0 | ? | 73 | -114 | 0
